Data taken from ChEMBL document CHEMBL4152290, “1H-Benzo[d]imidazoles and 3,4-dihydroquinazolin-4-ones: Design, synthesis and antitubercular activity” (Eur J Med Chem, 2018).
Values after ≈ are worked out from the molar mass of the structure shown.

Columns and labels:
[1] = Stability of the compound in PBS containing 10% DMSO at 25 degC measured after 48 hrs by HPLC analysis; format: physicochemical; conditions: buffer
[2] = Stability of the compound in PBS containing 10% DMSO at 25 degC measured immediately by HPLC analysis; format: physicochemical; conditions: read-out: Stability
[3] = Cytotoxicity against human HepG2 cells assessed as cell viability at 10 ug/ml after 72 hrs by neutral red uptake assay (reference value: 100%); format: cell-based; conditions: read-out: Activity
Outline: (§1)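 Seeding was 2×10^3/well for HepG2 and HaCat and 1×10^3/well for Vero. After 24 h, cells received 10 µg/mL final (2% DMSO) for 72 h at 37 °C, 5% CO2. They were washed with PBS, given neutral red 25 µg/mL in serum-free medium for 3 h, washed, and extracted 30 min with acetic acid/EtOH/water 1:50:49. A540 was read. Viability is relative to 2% DMSO controls; mean ± SEM, three experiments in triplicate.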

[4] = Cytotoxicity against human HaCaT cells assessed as cell viability at 10 ug/ml after 72 hrs by neutral red uptake assay (reference value: 100%); format: cell-based; conditions: read-out: Activity; outline: as §1
[5] = Selectivity index, ratio of cytotoxic concentration for African green monkey Vero cells by MTT assay to MIC for Mycobacterium tuberculosis H37Rv ATCC 27294; format: toxicity; conditions: read-out: Selectivity Index
Danio rerio [6] = species: Danio rerio; test: Toxicity in Zebrafish AB embryos assessed as effect on larval survival rate at 3 to 20 uM; format: organism-based; conditions: in vivo
Outline: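 Wild-type AB zebrafish embryos are exposed from 2 hpf to 5 dpf at 3.0, 15.0 and 20.0 µM in fish water with 1% DMSO, at 28 °C on a 14/10 h light-dark cycle. Controls are fish water alone and 1% DMSO. Survival and hatching are checked daily under a stereomicroscope.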

[7] = Selectivity index, ratio of cytotoxic concentration for African green monkey Vero cells by neutral red uptake assay to MIC for Mycobacterium tuberculosis H37Rv ATCC 27294; format: toxicity; conditions: read-out: Selectivity Index
[8] = Cytotoxicity against African green monkey Vero assessed as cell viability at 10 ug/ml after 72 hrs by neutral red uptake assay (reference value: 100%); format: cell-based; conditions: chlorocebus sabaeus, Vero cells; read-out: Activity; outline: as §1
Danio rerio [9] = species: Danio rerio; test: Cardiotoxicity in Zebrafish AB embryos assessed as heart beat rate at 20 uM measured at 2 days post fertilization by stereomicroscopic method (reference value: 128.7 to 146.3 bpm); format: organism-based; conditions: in vivo, 48 h
[10] = Cytotoxicity against human HepG2 cells assessed as cell viability at 10 ug/ml after 72 hrs by MTT assay (reference value: 100%); format: cell-based; conditions: read-out: Activity
Outline: (§2)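 Cells were grown in DMEM with 10% heat-inactivated FBS and penicillin-streptomycin, seeded at 2×10^3/well (HepG2, HaCat) or 1×10^3/well (Vero), then left 24 h. Compound was applied at 10 µg/mL final (2% DMSO) for 72 h at 37 °C, 5% CO2. MTT 1 mg/mL was added for 3 h, formazan dissolved in DMSO, and A595 read. Viability is expressed relative to 2% DMSO wells; mean ± SEM, triplicates, three independent experiments.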

[11] = Selectivity index, ratio of cytotoxic concentration for human HaCaT cells by MTT assay to MIC for Mycobacterium tuberculosis H37Rv ATCC 27294; format: toxicity; conditions: read-out: Selectivity Index
Danio rerio [12] = species: Danio rerio; test: Cardiotoxicity in Zebrafish AB embryos assessed as heart beat rate at 3 uM measured at 2 days post fertilization by stereomicroscopic method (reference value: 128.7 to 146.3 bpm); format: organism-based; conditions: in vivo, 48 h
Danio rerio [13] = species: Danio rerio; test: Cardiotoxicity in Zebrafish AB embryos assessed as heart beat rate at 20 uM measured at 5 days post fertilization by stereomicroscopic method (reference value: 148.1 to 158.2 bpm); format: organism-based; conditions: in vivo, 120 h
[14] = Stability of the compound in PBS containing 10% DMSO at 37 degC measured after 24 hrs by HPLC analysis; format: physicochemical; conditions: PBS containing 10% DMSO; read-out: Stability
[15] = Stability of the compound in PBS containing 10% DMSO at 25 degC measured after 6 hrs by HPLC analysis; format: physicochemical; conditions: buffer
[16] = Cytotoxicity against human HaCaT cells assessed as cell viability at 10 ug/ml after 72 hrs by MTT assay (reference value: 100%); format: cell-based; conditions: read-out: Activity; outline: as §2
[17] = Stability of the compound in PBS containing 10% DMSO at 37 degC measured after 3 hrs by HPLC analysis; format: physicochemical; conditions: read-out: Stability
[18] = Cytotoxicity against African green monkey Vero assessed as cell viability at 10 ug/ml after 72 hrs by MTT assay (reference value: 100%); format: cell-based; conditions: chlorocebus sabaeus, Vero cells; read-out: Activity; outline: as §2
[19] = Stability of the compound in PBS containing 10% DMSO at 37 degC measured after 9 hrs by HPLC analysis; format: physicochemical; conditions: PBS containing 10% DMSO; read-out: Stability
Danio rerio [20] = species: Danio rerio; test: Toxicity in Zebrafish AB embryos assessed as morphological alteration by measuring effect on body length of larvae at 3 to 20 uM measured at 2 to 5 days post fertilization by stereomicroscopic method; format: organism-based; conditions: in vivo
Outline: (§3)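 AB embryos are treated from 2 hpf to 5 dpf at 3.0, 15.0 and 20.0 µM in fish water with 1% DMSO, at 28 °C. Controls are fish water and 1% DMSO. Larvae are photographed under a stereomicroscope (3×) at 2 and 5 dpf, n = 30. Body length (µm), ocular distance (µm) and eye surface area (µm²) are measured from the images.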

[21] = system: Mycobacterium tuberculosis; test: Antitubercular activity against Mycobacterium tuberculosis H37Rv ATCC 27294 after 7 days by resazurin dye based assay; format: functional; conditions: H37Rv ATCC 27294, 168 h
Outline: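 Resazurin microtiter MIC in 7H9 with 10% ADC. Two-fold dilutions from 1 mg/mL DMSO stocks span 25.0–0.05, 10.0–0.02 or 0.02–0.0004 µg/mL, with 2.5% DMSO final. Inoculum is bead-declumped culture grown in 7H9/10% OADC/0.05% Tween 80, diluted to OD600 0.006. Plates run 7 days at 37 °C, then 0.01% resazurin for 48 h. MIC is the lowest concentration preventing the blue-to-pink change. Three independent tests.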

[22] = Stability of the compound in PBS containing 10% DMSO at 25 degC measured after 3 hrs by HPLC analysis; format: physicochemical; conditions: buffer
Danio rerio [23] = species: Danio rerio; test: Cardiotoxicity in Zebrafish AB embryos assessed as heart beat rate at 15 uM measured at 2 days post fertilization by stereomicroscopic method (reference value: 128.7 to 146.3 bpm); format: organism-based; conditions: in vivo, 48 h
[24] = Stability of the compound in PBS containing 10% DMSO at 37 degC measured immediately by HPLC analysis; format: physicochemical; conditions: read-out: Stability
Danio rerio [25] = species: Danio rerio; test: Cardiotoxicity in Zebrafish AB embryos assessed as heart beat rate at 15 uM measured at 5 days post fertilization by stereomicroscopic method (reference value: 148.1 to 158.2 bpm); format: organism-based; conditions: in vivo, 120 h
[26] = Selectivity index, ratio of cytotoxic concentration for human HaCaT cells by neutral red uptake assay to MIC for Mycobacterium tuberculosis H37Rv ATCC 27294; format: toxicity; conditions: read-out: Selectivity Index
Danio rerio [27] = species: Danio rerio; test: Toxicity in Zebrafish AB embryos assessed as morphological alteration by measuring effect on surface area of eyes at 3 to 20 uM measured at 2 to 5 days post fertilization by stereomicroscopic method; format: organism-based; conditions: in vivo; outline: as §3
[28] = Stability of the compound in PBS containing 10% DMSO at 25 degC measured after 9 hrs by HPLC analysis; format: physicochemical; conditions: buffer

| SMILES | Stability [1] [%] | remaining at 0 h [2] [%] | viability at 72 h, 10 ug/ml [3] [%] | viability at 72 h, 10 ug/ml [4] [%] | selectivity ratio [5] | Activity (Danio rerio [6]) | selectivity ratio [7] | viability at 72 h, 10 ug/ml [8] [%] | Activity (Danio rerio [9]) [bpm] | viability at 72 h, 10 ug/ml [10] [%] | selectivity ratio [11] | Activity (Danio rerio [12]) [bpm] | Activity (Danio rerio [13]) [bpm] | remaining at 24 h [14] [%] | Stability [15] [%] | viability at 72 h, 10 ug/ml [16] [%] | remaining at 3 h [17] [%] | viability at 72 h, 10 ug/ml [18] [%] | remaining at 9 h [19] [%] | Activity (Danio rerio [20]) | also measured |
| --- | --- | --- | --- | --- | --- | --- | --- | --- | --- | --- | --- | --- | --- | --- | --- | --- | --- | --- | --- | --- | --- |
| CC1CCC(NC(=O)CSc2nc3ccccc3c(=O)[nH]2)CC1 (centres undefined) | 125 | 100 | 96 | 94 | ≤ 32 | Non-Toxic | ≤ 32 | 95 | 146.4 | 89 | ≤ 32 | 122.3 | 152.2 | 43 | 97 | 95 | 80 | 84 | 69 | Non-Toxic | MIC [21]: 0.24 µM (≈ 0.0795 µg/mL); Stability [22]: 97%; Activity (Danio rerio [23]): 127.2 bpm; remaining at 0 h [24]: 100%; Activity (Danio rerio [25]): 150.3 bpm; selectivity ratio [26]: ≤ 32; Activity (Danio rerio [27]): Non-Toxic; Stability [28]: 99% |
| O=C(CSc1nc2ccccc2c(=O)[nH]1)NC1CCCCCC1 | 123 | 100 | 105 | 88 | ≤ 32 | Non-Toxic | ≤ 32 | 94 | 148.4 | 99 | ≤ 32 | 139.6 | 153.8 | 66 | 90 | 100 | 81 | 91 | 68 | Non-Toxic | MIC [21]: 0.48 µM (≈ 0.159 µg/mL); Stability [22]: 80%; Activity (Danio rerio [23]): 136.5 bpm; remaining at 0 h [24]: 100%; Activity (Danio rerio [25]): 160.4 bpm; selectivity ratio [26]: ≤ 32; Activity (Danio rerio [27]): Non-Toxic; Stability [28]: 91% |
| O=C(CSc1nc2ccccc2c(=O)[nH]1)NCC1CCCCC1 | 125 | 100 | 97 | 88 | ≤ 32 | Non-Toxic | ≤ 32 | 97 | 152.6 | 79 | ≤ 32 | 140.7 | 152.5 | 104 | 115 | 98 | 106 | 89 | 112 | Non-Toxic | MIC [21]: 0.94 µM (≈ 0.312 µg/mL); Stability [22]: 103%; Activity (Danio rerio [23]): 143.2 bpm; remaining at 0 h [24]: 100%; Activity (Danio rerio [25]): 158.9 bpm; selectivity ratio [26]: ≤ 32; Activity (Danio rerio [27]): Non-Toxic; Stability [28]: 116% |
